From ChEMBL document CHEMBL4825713, “Promising Non-cytotoxic Monosubstituted Chalcones to Target Monoamine Oxidase-B” (ACS Med Chem Lett, 2021)

Experiments:
[1] = target: T1, Amine oxidase [flavin-containing] B (Homo sapiens, UniProt P27338); assay: Reversible inhibition of recombinant human MAO-B using kynuramine as substrate at 4 times Ki incubated for 20 mins
T1 sequence (P27338 whole entry): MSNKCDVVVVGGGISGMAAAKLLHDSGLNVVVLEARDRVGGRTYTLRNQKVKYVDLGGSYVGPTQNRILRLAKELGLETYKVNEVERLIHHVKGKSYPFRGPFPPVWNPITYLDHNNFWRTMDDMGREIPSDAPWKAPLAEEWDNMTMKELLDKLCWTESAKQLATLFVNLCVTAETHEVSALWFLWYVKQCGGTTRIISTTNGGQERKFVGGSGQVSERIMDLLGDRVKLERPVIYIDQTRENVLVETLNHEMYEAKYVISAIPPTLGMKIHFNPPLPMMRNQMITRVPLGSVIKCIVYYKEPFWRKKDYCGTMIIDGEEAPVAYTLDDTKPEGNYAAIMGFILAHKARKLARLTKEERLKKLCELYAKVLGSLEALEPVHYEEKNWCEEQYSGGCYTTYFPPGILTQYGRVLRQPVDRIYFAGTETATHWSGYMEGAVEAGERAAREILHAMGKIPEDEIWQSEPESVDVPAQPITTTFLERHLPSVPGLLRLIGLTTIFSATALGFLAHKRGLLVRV

[2] = target: T1, Amine oxidase [flavin-containing] B; assay: Competitive inhibition of recombinant human MAO-B expressed in baculovirus infected BTI cells using varying concentration of kynuramine as substrate at 5 to 40 nM by Lineweaver-burk plot analysis; conditions: dose 5-40 nM
Method in brief: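 Initial velocities of human recombinant MAO-B measured at varied kynuramine concentrations, without inhibitor and with inhibitor at 5–40 nM. Data plotted as Lineweaver–Burk double reciprocals (1/v0 vs 1/[S]). Inhibition mode assigned from which intercept changes, x-intercept (−1/Km) versus y-intercept (1/Vmax). Mean ± SD of three independent experiments.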

| SMILES | inhibition (INH) [1] | inhibition (INH) [2] |
| --- | --- | --- |
| O=C(/C=C/c1ccccc1[N+](=O)[O-])c1ccccc1 | Active |  |
| O=C(/C=C/c1ccccc1)c1cccc(C(F)(F)F)c1 | Active | Active |
| O=C(/C=C/c1ccccc1)c1ccc(C(F)(F)F)cc1 | Active |  |
